In one data set the target is α1β2γ2S receptors (Rattus norvegicus, UniProt P62813+P63138). The experiment in a line: IGABA enhancement. The data set is classed as cell-based. Conditions: for Emax: read-out: maximal IGABA enhancement (Emax); for Hill-coefficient (nH): α1β2γ2S, GABA EC3-7, Xenopus oocytes. The gist of the method: (§1)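 Rat α1, β1/β2/β3 and γ2S cRNAs (100–2000 ng/μl/subunit, about 10–50 nl) were injected into collagenase-treated stage V–VI Xenopus oocytes held at 18°C in ND96. The α:β:γ ratio was 1:1:10 for β2 and β3 and 3:1:10 for β1. Recordings used two-electrode voltage clamp at −70 mV in a HEPES bath at pH 7.4. Compound (≤500 µM, DMSO matched) was applied with per-oocyte GABA EC3–7 by fast perfusion. Oocytes above 5 µA were excluded. Enhancement = I(GABA+Comp)/IGABA − 1, Hill-fitted for EC50, Emax and nH; ≥3 oocytes, ≥2 batches.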
α1β2γ2S receptors, sequence (P63138 25-474 limits assumed): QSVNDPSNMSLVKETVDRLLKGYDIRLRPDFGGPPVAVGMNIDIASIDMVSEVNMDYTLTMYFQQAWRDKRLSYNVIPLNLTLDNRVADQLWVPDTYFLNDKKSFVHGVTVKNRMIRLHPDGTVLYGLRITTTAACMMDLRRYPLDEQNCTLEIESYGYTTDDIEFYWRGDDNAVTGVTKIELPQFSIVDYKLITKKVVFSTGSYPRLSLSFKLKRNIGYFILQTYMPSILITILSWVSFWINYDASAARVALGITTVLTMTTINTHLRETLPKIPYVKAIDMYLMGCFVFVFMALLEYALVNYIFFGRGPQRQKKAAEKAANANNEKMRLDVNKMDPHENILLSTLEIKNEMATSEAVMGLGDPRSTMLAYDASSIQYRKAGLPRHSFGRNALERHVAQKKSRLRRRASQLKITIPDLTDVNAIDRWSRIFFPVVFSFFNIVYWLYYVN
α1β2γ2S receptors, sequence (P62813 28-455): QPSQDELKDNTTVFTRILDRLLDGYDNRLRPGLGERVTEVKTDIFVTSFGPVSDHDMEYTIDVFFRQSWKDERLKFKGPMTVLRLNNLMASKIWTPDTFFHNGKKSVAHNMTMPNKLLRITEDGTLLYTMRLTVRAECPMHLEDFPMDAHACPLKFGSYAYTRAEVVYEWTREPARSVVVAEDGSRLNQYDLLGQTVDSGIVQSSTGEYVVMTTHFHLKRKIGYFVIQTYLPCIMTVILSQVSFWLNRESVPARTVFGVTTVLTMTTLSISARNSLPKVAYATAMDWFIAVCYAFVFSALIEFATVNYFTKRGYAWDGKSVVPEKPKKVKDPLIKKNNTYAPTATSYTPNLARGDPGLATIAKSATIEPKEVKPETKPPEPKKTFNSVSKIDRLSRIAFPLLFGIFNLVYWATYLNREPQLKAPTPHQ
α1β2γ2S receptors, sequence (P18508 39-466 partner): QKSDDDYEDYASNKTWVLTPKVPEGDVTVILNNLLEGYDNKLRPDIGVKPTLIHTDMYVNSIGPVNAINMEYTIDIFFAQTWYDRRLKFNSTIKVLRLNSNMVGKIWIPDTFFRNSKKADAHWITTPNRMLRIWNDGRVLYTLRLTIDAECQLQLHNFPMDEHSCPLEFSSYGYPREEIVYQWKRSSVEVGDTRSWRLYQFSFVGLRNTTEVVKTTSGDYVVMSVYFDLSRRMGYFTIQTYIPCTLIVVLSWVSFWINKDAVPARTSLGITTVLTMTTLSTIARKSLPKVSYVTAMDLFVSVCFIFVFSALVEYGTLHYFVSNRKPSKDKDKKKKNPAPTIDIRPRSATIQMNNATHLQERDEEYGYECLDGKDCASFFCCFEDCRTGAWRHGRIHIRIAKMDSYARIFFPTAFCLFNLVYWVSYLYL

The target of another data set is α1β1γ2S receptors (Rattus norvegicus, UniProt P15431+P62813). The experiment in a line: IGABA enhancement. Conditions: for Emax: read-out: maximal IGABA enhancement (Emax); for Hill-coefficient (nH): α1β1γ2S, GABA EC3-7, Xenopus oocytes. It is filed as cell-based. An outline of the steps: as §1
α1β1γ2S receptors, sequence (P15431 26-474): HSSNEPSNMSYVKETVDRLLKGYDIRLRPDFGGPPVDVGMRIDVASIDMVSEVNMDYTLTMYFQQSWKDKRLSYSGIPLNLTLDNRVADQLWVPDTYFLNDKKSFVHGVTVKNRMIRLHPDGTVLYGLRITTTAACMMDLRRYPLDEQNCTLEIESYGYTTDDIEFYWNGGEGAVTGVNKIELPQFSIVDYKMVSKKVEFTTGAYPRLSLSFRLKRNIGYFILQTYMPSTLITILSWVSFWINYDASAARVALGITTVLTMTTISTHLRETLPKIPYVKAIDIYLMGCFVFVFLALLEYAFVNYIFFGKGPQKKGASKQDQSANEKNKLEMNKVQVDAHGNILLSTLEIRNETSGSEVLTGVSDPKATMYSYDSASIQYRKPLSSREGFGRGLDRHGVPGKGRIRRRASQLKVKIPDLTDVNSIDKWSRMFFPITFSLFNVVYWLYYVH
α1β1γ2S receptors, sequence (P62813 28-455): as the sequence (P62813 28-455) above
α1β1γ2S receptors, sequence (P18508 39-466 partner): as the sequence (P18508 39-466 partner) above
For another data set, the system named is locomotor activity. The experiment in a line: Open-field test. Conditions: for total distance covered in the open field test: 30 min before test, 10 min test, control 38.3 ± 1.5 m. The data set is classed as in vivo, male C57BL/6N mice.
Data set [1] addresses T1, α1β3γ2S receptors (Rattus norvegicus, UniProt P62813+P63079). Conditions: GABA EC3-7, Xenopus oocytes, ref Luger et al. (2015); cited from earlier work.
Another data set deals with GABAA channels. Conditions: ref Khom et al., 2007; cited from earlier work.
For data set [2], the system named is pentylenetetrazole (PTZ)-induced seizure threshold. The experiment in a line: PTZ-induced seizure threshold. The data set is classed as in vivo, male C57BL/6N mice. Conditions: for PTZ-induced seizure threshold: 30 min before test, saline control 40.4 ± 1.4. An outline of the steps: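 Male C57BL/6N mice aged 3–6 months received compound i.p. 30 min before testing. Vehicle was 0.9% NaCl with 10% DMSO and 3% Tween 80. PTZ (10 mg/ml in saline, pH 7.4) was infused into the tail vein at 100 µl/min in freely moving animals until seizure onset. Threshold was the infused PTZ dose per body weight (mg/kg). ≥3 mice per point; one-way ANOVA with Bonferroni.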

The test system is the same in data set [3]. Conditions: 3 mg/kg i.p., 30 min before test; ref Hintersteiner et al. (2014); cited from earlier work.
Data set [4] concerns the target T1, α1β3γ2S receptors. The experiment in a line: IGABA enhancement. It is filed as cell-based. Conditions: for Emax: read-out: maximal IGABA enhancement (Emax); for Hill-coefficient (nH): GABA EC3-7, Xenopus oocytes. The gist of the method: as §1

“Also recorded” adds a separate entry of the source. Like-named read-outs stand apart in the source and are kept apart here.

T1 sequence (P63079 26-473): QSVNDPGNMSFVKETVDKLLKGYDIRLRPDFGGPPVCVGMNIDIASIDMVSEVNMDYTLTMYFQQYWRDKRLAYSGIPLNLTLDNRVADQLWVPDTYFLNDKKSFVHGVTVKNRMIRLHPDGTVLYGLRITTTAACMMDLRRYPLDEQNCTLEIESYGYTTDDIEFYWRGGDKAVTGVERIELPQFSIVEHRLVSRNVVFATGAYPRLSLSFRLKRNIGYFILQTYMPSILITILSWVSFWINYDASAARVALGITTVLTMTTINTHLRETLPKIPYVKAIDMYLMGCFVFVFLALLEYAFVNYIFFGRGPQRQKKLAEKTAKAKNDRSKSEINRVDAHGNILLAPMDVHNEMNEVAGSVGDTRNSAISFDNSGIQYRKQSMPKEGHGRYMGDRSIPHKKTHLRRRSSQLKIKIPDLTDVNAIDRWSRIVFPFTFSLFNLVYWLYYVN
T1 sequence (P62813 28-455): as the sequence (P62813 28-455) above
T1 sequence (P18508 39-466 partner): as the sequence (P18508 39-466 partner) above

Usually EC50 stands for the midpoint of the concentration-response curve. In general, Emax refers to the greatest response seen or fitted, relative to the assay's reference. `CC1=C2[C@H](/C=C(\C)C(=O)O)CC[C@@H](C)[C@H]2CC1` [VA, Valerenic acid, reference compound]: the concentration for a half-maximal effect (EC50) on α1β2γ2S receptors came to 23.1 ± 4.2 µM; on α1β1γ2S receptors, 74.4 ± 19.3 µM. For the same compound, the Emax on α1β2γ2S receptors came to 721 ± 68%; at α1β1γ2S receptors it was 111 ± 16%. For the same compound, the “Hill-coefficient (nH)” value on α1β2γ2S receptors is given as 1.4 ± 0.2; at α1β1γ2S receptors, 1.6 ± 0.5; at α1β3γ2S receptors [1], 1.5 ± 0.3. Besides, the “total distance covered in the open field test” value (“total distance covered” for short) was determined as 34.9 ± 1.3 m in the data set with locomotor activity (1 mg/kg i.p.), 38.7 ± 2.1 m in the data set on locomotor activity (3 mg/kg i.p.), 38.0 ± 1.4 m in the data set with locomotor activity (10 mg/kg i.p.) and 37.6 ± 2.5 m in the data set on locomotor activity (30 mg/kg i.p.). Further, the “effect on locomotor activity vs control” value in the data set on locomotor activity (any tested dose i.p.) is given as “did not differ significantly”. Further, the “concentration directly activating GABAA channels in the absence of GABA” value in the data set with GABAA channels was ≥ 30 µM. Besides, the PTZ-induced seizure threshold in data set [2] (10 mg/kg i.p.) is recorded as 49.0 ± 1.8 mg/kg PTZ; in data set [2] (30 mg/kg i.p.) it was 43.4 ± 1.8 mg/kg PTZ; in data set [3], 47.7 ± 1.4 mg/kg PTZ. Also, in data set [2] (doses <3 mg/kg body weight i.p.), the “effect on PTZ-induced seizure threshold” value is given as “did not alter seizure threshold”.
As for `CC1=C2[C@H](/C=C(\C)C(N)=O)CC[C@@H](C)[C@H]2CC1` [VA-A, (E)-3-((4S,7R,7aR)-3,7-dimethyl-2,4,5,6,7,7a-hexahydro-1H-inden-4-yl)-2-methylacrylamide], the EC50 is 14 ± 2.2 µM at α1β2γ2S receptors, 66.6 ± 34.6 µM at α1β1γ2S receptors and 7.5 ± 1.8 µM on α1β3γ2S receptors [4]. For the same compound, the “Hill-coefficient (nH)” value on α1β2γ2S receptors is 1.4 ± 0.2; at α1β1γ2S receptors it was 1.8 ± 0.6; on α1β3γ2S receptors [4] (α1β3γ2S), 1.5 ± 0.2. In addition, the maximum response (Emax) stood at 218 ± 78% at α1β1γ2S receptors and 972 ± 69% on α1β3γ2S receptors [4]. For the same compound, the entries for the “total distance covered” value in the data set on locomotor activity (10 mg/kg i.p.) and with locomotor activity (30 mg/kg i.p.) were 29.9 ± 2.6 m and 23.5±2.2 m, respectively. Further, the “effect on locomotor activity vs control” value in the data set on locomotor activity (doses of 1 and 3 mg/kg i.p.) is recorded as “did also not affect the total distance covered”; in the data set on locomotor activity (doses ≥10 mg/kg i.p., 10 mg/kg), “reduced locomotion; also recorded: reduced locomotor activity”. Further, the PTZ-induced seizure threshold came to 57.9 ± 1.9 mg/kg PTZ in data set [2] (3 mg/kg i.p.), 55.4 ± 0.7 mg/kg PTZ in data set [2] (10 mg/kg i.p.) and 50.6 ± 2.2 mg/kg PTZ in data set [2] (30 mg/kg i.p.).
Turning to `CC1=C2[C@H](/C=C(\C)C#N)CC[C@@H](C)[C@H]2CC1` [VA-CN, (E)-3-((4S,7R,7aR)-3,7-dimethyl-2,4,5,6,7,7a-hexahydro-1H-inden-4-yl)-2-methylacrylonitrile], the concentration for a half-maximal effect (EC50) was 56.5 ± 13.3 µM on α1β2γ2S receptors, 73 ± 38.7 µM at α1β1γ2S receptors and 42.4 ± 15.8 µM at α1β3γ2S receptors [4]. For the same compound, the figures for the Emax at α1β2γ2S receptors, at α1β1γ2S receptors and on α1β3γ2S receptors [4] were 765 ± 117%, 55 ± 14% and 522 ± 114%, respectively. Besides, the “Hill-coefficient (nH)” value on α1β2γ2S receptors was 2.5 ± 0.7; on α1β1γ2S receptors, 1.7 ± 0.7; on α1β3γ2S receptors [4] (α1β3γ2S) it was 2.1 ± 0.8. Besides, the “total distance covered” value in the data set with locomotor activity (30 mg/kg i.p.) came out at 31.5±1.5 m. In addition, the “effect on locomotor activity vs control” value in the data set with locomotor activity (low doses (≤10 mg/kg) i.p.) was “did not affect locomotor activity”. Also, the PTZ-induced seizure threshold in data set [2] (10 mg/kg i.p.) is reported as 51.1 ± 0.6 mg/kg PTZ.
With `CCN(CC)C(=O)/C(C)=C/[C@@H]1CC[C@@H](C)[C@H]2CCC(C)=C12` [VA-DEA, (E)-3-((4S,7R,7aR)-3,7-dimethyl-2,4,5,6,7,7a-hexahydro-1H-inden-4-yl)-N,N-diethyl-2-methylacrylamide], the EC50 turned out to be 54.4 ± 11.1 µM on α1β2γ2S receptors, 97.2 ± 33.8 µM at α1β1γ2S receptors and 80.8 ± 31.3 µM on α1β3γ2S receptors [4]. Also, the values for the Emax at α1β2γ2S receptors, at α1β1γ2S receptors and on α1β3γ2S receptors [4] were 573 ± 33%, 318 ± 84% and 374 ± 102%, respectively. The “Hill-coefficient (nH)” value at α1β2γ2S receptors is listed as 1.6 ± 0.3; at α1β1γ2S receptors, 1.8 ± 0.3; on α1β3γ2S receptors [4] (α1β3γ2S), 1.9 ± 0.5. Besides, the “effect on locomotor activity vs control” value with locomotor activity (any tested dose i.p.) was “did not reveal any significantly different behavior”. The PTZ-induced seizure threshold in data set [2] (30 mg/kg i.p.) turned out to be 48.7±1.7 mg/kg PTZ.
With `CC1=C2[C@H](/C=C(\C)C(=O)N(C)C)CC[C@@H](C)[C@H]2CC1` [VA-DMA, (E)-3-((4S,7R,7aR)-3,7-dimethyl-2,4,5,6,7,7a-hexahydro-1H-inden-4-yl)-N,N,2-trimethylacrylamide], the concentration giving a half-maximal response (EC50) on α1β2γ2S receptors was 63.9 ± 23.7 µM; on α1β1γ2S receptors, 52.5 ± 20.1 µM; at α1β3γ2S receptors [4], 48 ± 16 µM. Besides, the maximal response (Emax) on α1β2γ2S receptors was 594 ± 36%; at α1β1γ2S receptors it was 305 ± 67%; at α1β3γ2S receptors [4], 415 ± 61%. The “Hill-coefficient (nH)” value at α1β2γ2S receptors was determined as 1.3 ± 0.2; on α1β1γ2S receptors, 1.7 ± 0.5; at α1β3γ2S receptors [4] (α1β3γ2S) it was 1.4 ± 0.2. Moreover, the “effect on locomotor activity vs control” value in the data set with locomotor activity (any tested dose i.p.) is listed as “did not reveal any significantly different behavior”. Besides, the “effect on PTZ-induced seizure threshold vs diluent-treated controls” value in data set [2] (any tested dose i.p.) is given as “did not significantly differ”.
In the case of `CCNC(=O)/C(C)=C/[C@@H]1CC[C@@H](C)[C@H]2CCC(C)=C12` [VA-EA, (E)-3-((4S,7R,7aR)-3,7-dimethyl-2,4,5,6,7,7a-hexahydro-1H-inden-4-yl)-N-ethyl-2-methylacrylamide], the EC50 on α1β2γ2S receptors came out at 11 ± 3.6 µM; on α1β1γ2S receptors, 51.4 ± 19.8 µM; on α1β3γ2S receptors [4], 27.2 ± 6.7 µM. Further, the maximum response (Emax) worked out at 554 ± 49% at α1β2γ2S receptors, 458 ± 124% at α1β1γ2S receptors and 677 ± 64% at α1β3γ2S receptors [4]. The results for the “Hill-coefficient (nH)” value at α1β2γ2S receptors, at α1β1γ2S receptors and at α1β3γ2S receptors [4] (α1β3γ2S) were 1.6 ± 0.3, 1.6 ± 0.3 and 1.3 ± 0.2, respectively. In the data set on locomotor activity (any tested dose i.p.), the “effect on locomotor activity vs control” value is listed as “did not reveal any significantly different behavior”. In data set [2] (30 mg/kg i.p.), the PTZ-induced seizure threshold worked out at 55.6 ± 0.4 mg/kg PTZ.
Regarding `CNC(=O)/C(C)=C/[C@@H]1CC[C@@H](C)[C@H]2CCC(C)=C12` [VA-MA, (E)-3-((4S,7R,7aR)-3,7-dimethyl-2,4,5,6,7,7a-hexahydro-1H-inden-4-yl)-N,2-dimethylacrylamide], the EC50 on α1β2γ2S receptors was 9.1 ± 1.4 µM; at α1β1γ2S receptors, 58.1 ± 16.5 µM; at α1β3γ2S receptors [4], 12.7 ± 0.9 µM. The maximal effect (Emax) on α1β2γ2S receptors turned out to be 917 ± 36%; at α1β1γ2S receptors, 387 ± 56%. In addition, the entries for the “Hill-coefficient (nH)” value on α1β2γ2S receptors, on α1β1γ2S receptors and at α1β3γ2S receptors [4] (α1β3γ2S) were 1.5 ± 0.1, 1.6 ± 0.3 and 1.5 ± 0.1, respectively. The “total distance covered” value in the data set with locomotor activity (30 mg/kg i.p.) was determined as 29.7 ± 2.0 m. Moreover, the “effect on locomotor activity vs control” value is recorded as “reduced locomotion” in the data set with locomotor activity (doses ≥10 mg/kg i.p.) and “did not affect locomotor activity” in the data set with locomotor activity (low doses (≤10 mg/kg) i.p.). In addition, the PTZ-induced seizure threshold came out at 50.4±1.4 mg/kg PTZ in data set [2] (10 mg/kg i.p.) and 63.6 ± 2.5 mg/kg PTZ in data set [2] (30 mg/kg i.p.).
Regarding `CC1=C2[C@H](/C=C(\C)c3nnn[nH]3)CC[C@@H](C)[C@H]2CC1` [VA-TET, 5-((E)-1-((4S,7R,7aR)-3,7-dimethyl-2,4,5,6,7,7a-hexahydro-1H-inden-4-yl)prop-1-en-2-yl)-1H-tetrazole], the EC50 at α1β2γ2S receptors came out at 34.1 ± 6.3 µM; on α1β1γ2S receptors, 23.5 ± 10.9 µM; on α1β3γ2S receptors [4], 6 ± 1 µM. Further, the “Hill-coefficient (nH)” value was found to be 1.0 ± 0.1 on α1β2γ2S receptors, 1.8 ± 0.6 at α1β1γ2S receptors and 1.1 ± 0.1 on α1β3γ2S receptors [4] (α1β3γ2S). The maximal effect (Emax) on α1β1γ2S receptors was determined as 176 ± 43%; at α1β3γ2S receptors [4], 668 ± 57%. Moreover, the “total distance covered” value in the data set with locomotor activity (30 mg/kg i.p.) was 19.2 ± 2.1 m. In addition, the results for the “effect on locomotor activity vs control” value with locomotor activity (doses ≥10 mg/kg i.p.) and in the data set on locomotor activity (low doses (≤10 mg/kg) i.p.) were “reduced locomotion” and “did not affect locomotor activity”, respectively. In addition, in data set [2] (0.3 mg/kg i.p.), the PTZ-induced seizure threshold is on record as 47.3 ± 0.5 mg/kg PTZ. Moreover, the “effect on PTZ-induced seizure threshold” value in data set [2] (doses ≥1 mg/kg i.p.) was “lost its anticonvulsive properties”. Further, the “increase in potency on β3-containing receptors compared with VA” value at α1β3γ2S receptors [4] (EC50 ratio VA / VA-TET, α1β3γ2S) was “approximately threefold”.

The record behind these values is article PMC4885513 (The Journal of Pharmacology and Experimental Therapeutics, 2016).
